In brackets after ≈: the same amount, converted by molar mass. Bridge positions count the residues as written; N and C are the ends. Square brackets hold non-standard residues; d marks the D form. Peptide text beside a SMILES is read from it. * marks the point of attachment. Octanoyl(7-Me) = CC(C)CCCCCC(=O)*; Nonanoyl = CCCCCCCCC(=O)*; X1 = CC[C@H](C)CCCCC(=O)*; dDab = NCC[C@@H](N)C(=O)O; Heptanoyl = CCCCCCC(=O)*; Octanoyl = CCCCCCCC(=O)*; Dab = NCC[C@H](N)C(=O)O; Nva = CCC[C@H](N)C(=O)O
Assays:
[1] = tested on: Klebsiella pneumoniae; assay: Antibacterial activity against NDM-1 producing Klebsiella pneumoniae ATCC BAA-2146 after 18 hrs by agar dilution method; type: functional
Procedure, shortened: (§1)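 Serial two-fold agar dilution per CLSI; bacteria cultured in Mueller-Hinton broth, inoculum about 10^4 cfu/spot; final concentrations 0.03-128 µg/mL; plates incubated 35 °C for 18 h. MIC = lowest concentration preventing visible growth; representative of at least two independent experiments, a third run when the two disagreed.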

[2] = tested on: Klebsiella pneumoniae; assay: Antibacterial activity against extended-spectrum beta-lactamase producing Klebsiella pneumoniae 700603 after 18 hrs by agar dilution method; type: functional; procedure, shortened: as §1
[3] = tested on: Pseudomonas aeruginosa; assay: Antibacterial activity against Pseudomonas aeruginosa ATCC 27853 after 18 hrs by agar dilution method; type: functional; procedure, shortened: as §1
[4] = tested on: Acinetobacter baumannii; assay: Antibacterial activity against Acinetobacter baumannii ATCC 19606 after 18 hrs by agar dilution method; type: functional; procedure, shortened: as §1
[5] = Cytotoxicity against African green monkey Vero cells after 72 hrs by MTT assay; type: cell-based; conditions: chlorocebus sabaeus, Vero cells
Procedure, shortened: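 Vero cells seeded at 2x10^3 cells/well, incubated 24 h at 37 °C, 5% CO2, then exposed to compound 72 h; MTT added for 2 h, medium removed, formazan dissolved in DMSO, absorbance read at 570 nm. Viability relative to untreated cells (100%); CC50 as mean ± SD of three independent experiments, each in triplicate.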

[6] = tested on: Escherichia coli; assay: Antibacterial activity against extended-spectrum beta-lactamase producing Escherichia coli isolate 14-11 after 18 hrs by agar dilution method; type: functional; procedure, shortened: as §1
[7] = tested on: Escherichia coli; assay: Antibacterial activity against Escherichia coli ATCC 25922 after 18 hrs by agar dilution method; type: functional; procedure, shortened: as §1
[8] = Klebsiella pneumoniae, 700603, 18 h
[9] = ATCC 19606 = CIP 70.34 = JCM 6841, 18 h

| Molecule | MIC ([1]; ATCC BAA-2146, 18 h) [µg/mL] | MIC [2, 8] [µg/mL] | MIC ([3]; ATCC 27853, 18 h) [µg/mL] | MIC [4, 9] [µg/mL] | MIC ([6]; isolate 14-11, 18 h) [µg/mL] | MIC ([7]; ATCC 25922, 18 h) [µg/mL] | CC50 at 72 h [5] [µg/mL] | MIC [1] [µg/mL] | MIC [2] [µg/mL] | MIC [3] [µg/mL] | MIC ([4]; ATCC 19606 = CIP 70.34 = JCM 6841) [µg/mL] | MIC [6] [µg/mL] | MIC [7] [µg/mL] |
| --- | --- | --- | --- | --- | --- | --- | --- | --- | --- | --- | --- | --- | --- |
| CC[C@H](C)CCCCC(=O)N[C@@H](CCN)C(=O)N[C@H](C(=O)N[C@@H](CCN)C(=O)N[C@H]1CCNC(=O)[C@H]([C@@H](C)O)NC(=O)[C@H](CCN)NC(=O)[C@H](CCN)NC(=O)[C@H]([C@@H](C)CC)NC(=O)[C@@H](CC(C)C)NC(=O)[C@H](CCN)NC1=O)[C@@H](C)O | 1 (≈ 0.855 µM) | 1 (≈ 0.855 µM) | 2 (≈ 1.71 µM) | 1 (≈ 0.855 µM) | 0.5 (≈ 0.428 µM) | 1 (≈ 0.855 µM) | 176 (≈ 150 µM) | – | – | – | – | – | – |
| CCCCCCCC(=O)N[C@@H](CCN)C(=O)N[C@H](C(=O)N[C@@H](CCN)C(=O)N[C@H]1CCNC(=O)[C@H]([C@@H](C)O)NC(=O)[C@H](CCN)NC(=O)[C@H](CCN)NC(=O)[C@H](CC(C)C)NC(=O)[C@@H](Cc2ccccc2)NC(=O)[C@H](CCN)NC1=O)[C@@H](C)O (Octanoyl-[Dab]T[Dab][Dab][Dab][dF]L[Dab][Dab]T; lactam 4-C) | 1 (≈ 0.841 µM) | 1 (≈ 0.841 µM) | 1 (≈ 0.841 µM) | 0.5 (≈ 0.42 µM) | 1 (≈ 0.841 µM) | 0.5 (≈ 0.42 µM) | 86 (≈ 72.3 µM) | – | – | – | – | – | – |
| CCCCCCCC(=O)N[C@@H](CCN)C(=O)N[C@H](C(=O)N[C@@H](CCN)C(=O)N[C@H]1CCNC(=O)[C@H]([C@@H](C)O)NC(=O)[C@H](CCN)NC(=O)[C@H](CCN)NC(=O)[C@H](CC(C)C)NC(=O)[C@@H](CC(C)C)NC(=O)[C@H](CCN)NC1=O)[C@@H](C)O (Octanoyl-[Dab]T[Dab][Dab][Dab][dL]L[Dab][Dab]T; lactam 4-C) | 0.5 (≈ 0.433 µM) | 1 (≈ 0.865 µM) | 1 (≈ 0.865 µM) | 0.5 (≈ 0.433 µM) | 0.5 (≈ 0.433 µM) | 0.5 (≈ 0.433 µM) | 150 (≈ 130 µM) | – | – | – | – | – | – |
| CC[C@H](C)CCCCC(=O)N[C@@H](CCN)C(=O)N[C@H](C(=O)N[C@@H](CCN)C(=O)N[C@H]1CCNC(=O)[C@H]([C@@H](C)O)NC(=O)[C@H](CCN)NC(=O)[C@H](CCN)NC(=O)[C@H](CC(C)C)NC(=O)[C@@H](Cc2ccccc2)NC(=O)[C@H](CCN)NC1=O)[C@@H](C)O (X1-[Dab]T[Dab][Dab][Dab][dF]L[Dab][Dab]T; lactam 4-C) | 0.25 (≈ 0.208 µM) | 2 (≈ 1.66 µM) | 2 (≈ 1.66 µM) | 0.25 (≈ 0.208 µM) | 0.5 (≈ 0.415 µM) | 1 (≈ 0.831 µM) | 71 (≈ 59 µM) | – | – | – | – | – | – |
| CC[C@H](C)CCCCC(=O)N[C@@H](CCN)C(=O)N[C@H](C(=O)N[C@@H](CCN)C(=O)N[C@H]1CCNC(=O)[C@H]([C@@H](C)O)NC(=O)[C@H](CCN)NC(=O)[C@H](CCN)NC(=O)[C@H](C(C)C)NC(=O)[C@@H](CC(C)C)NC(=O)[C@H](CCN)NC1=O)[C@@H](C)O (X1-[Dab]T[Dab][Dab][Dab][dL]V[Dab][Dab]T; lactam 4-C) | 0.5 (≈ 0.433 µM) | 1 (≈ 0.865 µM) | 2 (≈ 1.73 µM) | 0.5 (≈ 0.433 µM) | 0.5 (≈ 0.433 µM) | 0.5 (≈ 0.433 µM) | 131 (≈ 113 µM) | – | – | – | – | – | – |
| CC[C@H](C)CCCCC(=O)N[C@@H](CCN)C(=O)N[C@H](C(=O)N[C@H](CO)C(=O)N[C@H]1CCNC(=O)[C@H]([C@@H](C)O)NC(=O)[C@H](CCN)NC(=O)[C@H](CCN)NC(=O)[C@H]([C@@H](C)O)NC(=O)[C@@H](CC(C)C)NC(=O)[C@H](CCN)NC1=O)[C@@H](C)O (X1-[Dab]T[dS][Dab][Dab][dL]T[Dab][Dab]T; lactam 4-C) | 0.5 (≈ 0.437 µM) | 1 (≈ 0.874 µM) | 2 (≈ 1.75 µM) | 0.06 (≈ 0.0524 µM) | 0.25 (≈ 0.218 µM) | 0.12 (≈ 0.105 µM) | 189 (≈ 165 µM) | – | – | – | – | – | – |
| CCCCCCC(=O)N[C@@H](CCN)C(=O)N[C@H](C(=O)N[C@@H](CCN)C(=O)N[C@H]1CCNC(=O)[C@H]([C@@H](C)O)NC(=O)[C@H](CCN)NC(=O)[C@H](CCN)NC(=O)[C@H](CC(C)C)NC(=O)[C@@H](Cc2ccccc2)NC(=O)[C@H](CCN)NC1=O)[C@@H](C)O [POLYMYXIN B4] (Heptanoyl-[Dab]T[Dab][Dab][Dab][dF]L[Dab][Dab]T; lactam 4-C) | 0.5 (≈ 0.425 µM) | 1 (≈ 0.851 µM) | 1 (≈ 0.851 µM) | 0.5 (≈ 0.425 µM) | 0.5 (≈ 0.425 µM) | 0.5 (≈ 0.425 µM) | 160 (≈ 136 µM) | – | – | – | – | – | – |
| COLISTIN | – | – | – | – | – | – | – | 1 | 1 | 2 | 0.5 | 0.5 | 1 |

Further molecules by falling MIC ([1]; ATCC BAA-2146, 18 h), results first:

| MIC ([1]; ATCC BAA-2146, 18 h) [µg/mL] | MIC [2, 8] [µg/mL] | MIC ([3]; ATCC 27853, 18 h) [µg/mL] | MIC [4, 9] [µg/mL] | MIC ([6]; isolate 14-11, 18 h) [µg/mL] | MIC ([7]; ATCC 25922, 18 h) [µg/mL] | Molecule | CC50 at 72 h [5] [µg/mL] | MIC [1] [µg/mL] | MIC [2] [µg/mL] | MIC [3] [µg/mL] | MIC ([4]; ATCC 19606 = CIP 70.34 = JCM 6841) [µg/mL] | MIC [6] [µg/mL] | MIC [7] [µg/mL] |
| --- | --- | --- | --- | --- | --- | --- | --- | --- | --- | --- | --- | --- | --- |
| 4 (≈ 3.32 µM) | 2 (≈ 1.66 µM) | 4 (≈ 3.32 µM) | 2 (≈ 1.66 µM) | 2 (≈ 1.66 µM) | 2 (≈ 1.66 µM) | CCCCCCCCC(=O)N[C@@H](CCN)C(=O)N[C@H](C(=O)N[C@@H](CCN)C(=O)N[C@H]1CCNC(=O)[C@H]([C@@H](C)O)NC(=O)[C@H](CCN)NC(=O)[C@H](CCN)NC(=O)[C@H](CC(C)C)NC(=O)[C@@H](Cc2ccccc2)NC(=O)[C@H](CCN)NC1=O)[C@@H](C)O [POLYMYXIN B5] (Nonanoyl-[Dab]T[Dab][Dab][Dab][dF]L[Dab][Dab]T; lactam 4-C) | 33 (≈ 27.4 µM) | – | – | – | – | – | – |
| 1 (≈ 0.865 µM) | 2 (≈ 1.73 µM) | 1 (≈ 0.865 µM) | 1 (≈ 0.865 µM) | 1 (≈ 0.865 µM) | 1 (≈ 0.865 µM) | CCC[C@@H]1NC(=O)[C@@H](CC(C)C)NC(=O)[C@H](CCN)NC(=O)[C@@H](NC(=O)[C@H](CCN)NC(=O)[C@@H](NC(=O)[C@H](CCN)NC(=O)CCCC[C@@H](C)CC)[C@@H](C)O)CCNC(=O)[C@H]([C@@H](C)O)NC(=O)[C@H](CCN)NC(=O)[C@H](CCN)NC1=O (X1-[Dab]T[Dab][Dab][Dab][dL][Nva][Dab][Dab]T; lactam 4-C) | 109 (≈ 94.3 µM) | – | – | – | – | – | – |
| 1 (≈ 0.864 µM) | 1 (≈ 0.864 µM) | 1 (≈ 0.864 µM) | 1 (≈ 0.864 µM) | 1 (≈ 0.864 µM) | 0.5 (≈ 0.432 µM) | CC[C@H](C)CCCCC(=O)N[C@@H](CCN)C(=O)N[C@H](C(=O)N[C@H](CCN)C(=O)N[C@H]1CCNC(=O)[C@H]([C@@H](C)O)NC(=O)[C@H](CCN)NC(=O)[C@H](CCN)NC(=O)[C@H]([C@@H](C)O)NC(=O)[C@@H](CC(C)C)NC(=O)[C@H](CCN)NC1=O)[C@@H](C)O (X1-[Dab]T[dDab][Dab][Dab][dL]T[Dab][Dab]T; lactam 4-C) | 145 (≈ 125 µM) | – | – | – | – | – | – |
| 1 (≈ 0.855 µM) | 1 (≈ 0.855 µM) | 2 (≈ 1.71 µM) | 1 (≈ 0.855 µM) | 1 (≈ 0.855 µM) | 1 (≈ 0.855 µM) | CC(C)CCCCCC(=O)N[C@@H](CCN)C(=O)N[C@H](C(=O)N[C@@H](CCN)C(=O)N[C@H]1CCNC(=O)[C@H]([C@@H](C)O)NC(=O)[C@H](CCN)NC(=O)[C@H](CCN)NC(=O)[C@H](CC(C)C)NC(=O)[C@@H](CC(C)C)NC(=O)[C@H](CCN)NC1=O)[C@@H](C)O ({Octanoyl(7-Me)}-[Dab]T[Dab][Dab][Dab][dL]L[Dab][Dab]T; lactam 4-C) | 87 (≈ 74.4 µM) | – | – | – | – | – | – |
| 0.5 (≈ 0.424 µM) | 1 (≈ 0.849 µM) | 4 (≈ 3.39 µM) | 0.12 (≈ 0.102 µM) | 0.5 (≈ 0.424 µM) | 0.25 (≈ 0.212 µM) | CC[C@H](C)CCCCC(=O)N[C@@H](CCN)C(=O)N[C@H](C(=O)N[C@H](CO)C(=O)N[C@H]1CCNC(=O)[C@H]([C@@H](C)O)NC(=O)[C@H](CCN)NC(=O)[C@H](CCN)NC(=O)[C@H]([C@@H](C)O)NC(=O)[C@@H](Cc2ccccc2)NC(=O)[C@H](CCN)NC1=O)[C@@H](C)O | 160 (≈ 136 µM) | – | – | – | – | – | – |
| 0.5 (≈ 0.438 µM) | 0.5 (≈ 0.438 µM) | 1 (≈ 0.876 µM) | 2 (≈ 1.75 µM) | 0.5 (≈ 0.438 µM) | 1 (≈ 0.876 µM) | CCCCCCC(=O)N[C@@H](CCN)C(=O)N[C@H](C(=O)N[C@@H](CCN)C(=O)N[C@H]1CCNC(=O)[C@H]([C@@H](C)O)NC(=O)[C@H](CCN)NC(=O)[C@H](CCN)NC(=O)[C@H](CC(C)C)NC(=O)[C@@H](CC(C)C)NC(=O)[C@H](CCN)NC1=O)[C@@H](C)O (Heptanoyl-[Dab]T[Dab][Dab][Dab][dL]L[Dab][Dab]T; lactam 4-C) | 216 (≈ 189 µM) | – | – | – | – | – | – |
